Data reported in ChEMBL document CHEMBL2062426 (J Med Chem, 2012).

How the values were obtained:
[1] = biological target: 72 kDa type IV collagenase (Homo sapiens, UniProt P08253); test: Inhibition of MMP2 using (7-methoxycoumarin-4-yl)acetyl-Pro-Leu-Gly-Leu-(3-(2,4-dinitrophenyl)-L-2,3-diaminopropionyl)Ala-Arg-NH2 as substrate incubated for 30 mins prior to substrate addition measured for 10 mins by fluorometry
[2] = biological target: Matrix metalloproteinase-9 (Homo sapiens, UniProt P14780); test: Inhibition of MMP9 using (7-methoxycoumarin-4-yl)acetyl-Pro-Leu-Gly-Leu-(3-(2,4-dinitrophenyl)-L-2,3-diaminopropionyl)Ala-Arg-NH2 as substrate incubated for 30 mins prior to substrate addition measured for 10 mins by fluorometry
Procedure, shortened: (§1)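 Activated MMP-8 or MMP-9 (2 nM) was preincubated with inhibitor (10 pM–1 mM) in 50 mM Tris-HCl pH 7.5 with 0.2 M NaCl, 5 mM CaCl2, 20 μM ZnSO4 and 0.05% Brij 35 at 37 °C for 30 min. Fluorogenic substrate (10 μL of 50 μM into 90 μL) was then added. Rates from the first 10 min were plotted against inhibitor concentration, and values are the mean of three experiments.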

Collagenase 3 = Collagenase 3 (Homo sapiens, UniProt P45452); test: Inhibition of MMP13 using (7-methoxycoumarin-4-yl)acetyl-Pro-Leu-Gly-Leu-(3-(2,4-dinitrophenyl)-L-2,3-diaminopropionyl)Ala-Arg-NH2 as substrate incubated for 30 mins prior to substrate addition measured for 10 mins by fluorometry
Neutrophil collagenase = Neutrophil collagenase (Homo sapiens, UniProt P22894); test: Inhibition of MMP8 using (7-methoxycoumarin-4-yl)acetyl-Pro-Leu-Gly-Leu-(3-(2,4-dinitrophenyl)-L-2,3-diaminopropionyl)Ala-Arg-NH2 as substrate incubated for 30 mins prior to substrate addition measured for 10 mins by fluorometry; procedure, shortened: as §1
Sequence of Neutrophil collagenase (P22894 whole entry): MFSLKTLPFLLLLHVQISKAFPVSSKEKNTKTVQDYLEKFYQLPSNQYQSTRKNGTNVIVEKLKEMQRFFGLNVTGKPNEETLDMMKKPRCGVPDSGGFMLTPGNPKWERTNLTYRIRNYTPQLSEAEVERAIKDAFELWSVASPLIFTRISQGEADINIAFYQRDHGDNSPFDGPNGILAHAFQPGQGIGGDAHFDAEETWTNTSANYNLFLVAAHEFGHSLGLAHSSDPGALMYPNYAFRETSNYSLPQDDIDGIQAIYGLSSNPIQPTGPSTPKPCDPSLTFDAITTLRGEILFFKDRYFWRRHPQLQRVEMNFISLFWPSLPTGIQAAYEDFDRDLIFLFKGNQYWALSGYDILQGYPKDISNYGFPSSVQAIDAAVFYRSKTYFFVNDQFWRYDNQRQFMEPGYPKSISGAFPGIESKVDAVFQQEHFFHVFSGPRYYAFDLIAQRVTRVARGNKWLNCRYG

Sequence of Matrix metalloproteinase-9 (P14780 whole entry): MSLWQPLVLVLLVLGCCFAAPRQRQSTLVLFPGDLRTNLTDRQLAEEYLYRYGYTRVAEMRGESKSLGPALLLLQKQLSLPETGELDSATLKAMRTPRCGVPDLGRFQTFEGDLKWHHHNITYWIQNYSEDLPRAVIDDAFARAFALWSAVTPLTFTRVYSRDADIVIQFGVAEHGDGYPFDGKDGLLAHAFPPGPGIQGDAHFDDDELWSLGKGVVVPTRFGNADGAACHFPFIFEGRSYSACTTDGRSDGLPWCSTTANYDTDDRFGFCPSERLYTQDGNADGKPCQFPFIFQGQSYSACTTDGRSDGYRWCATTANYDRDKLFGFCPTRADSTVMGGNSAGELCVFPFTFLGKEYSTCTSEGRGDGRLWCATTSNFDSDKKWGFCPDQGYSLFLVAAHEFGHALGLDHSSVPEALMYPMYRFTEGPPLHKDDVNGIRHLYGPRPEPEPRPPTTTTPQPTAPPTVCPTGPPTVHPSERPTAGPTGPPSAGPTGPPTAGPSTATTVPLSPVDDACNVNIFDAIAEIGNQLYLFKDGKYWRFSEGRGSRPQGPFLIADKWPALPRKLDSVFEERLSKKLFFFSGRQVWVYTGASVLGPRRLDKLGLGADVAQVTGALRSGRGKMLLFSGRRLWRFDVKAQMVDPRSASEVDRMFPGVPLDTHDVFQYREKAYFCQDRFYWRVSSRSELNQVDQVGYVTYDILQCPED
Sequence of 72 kDa type IV collagenase (P08253 whole entry): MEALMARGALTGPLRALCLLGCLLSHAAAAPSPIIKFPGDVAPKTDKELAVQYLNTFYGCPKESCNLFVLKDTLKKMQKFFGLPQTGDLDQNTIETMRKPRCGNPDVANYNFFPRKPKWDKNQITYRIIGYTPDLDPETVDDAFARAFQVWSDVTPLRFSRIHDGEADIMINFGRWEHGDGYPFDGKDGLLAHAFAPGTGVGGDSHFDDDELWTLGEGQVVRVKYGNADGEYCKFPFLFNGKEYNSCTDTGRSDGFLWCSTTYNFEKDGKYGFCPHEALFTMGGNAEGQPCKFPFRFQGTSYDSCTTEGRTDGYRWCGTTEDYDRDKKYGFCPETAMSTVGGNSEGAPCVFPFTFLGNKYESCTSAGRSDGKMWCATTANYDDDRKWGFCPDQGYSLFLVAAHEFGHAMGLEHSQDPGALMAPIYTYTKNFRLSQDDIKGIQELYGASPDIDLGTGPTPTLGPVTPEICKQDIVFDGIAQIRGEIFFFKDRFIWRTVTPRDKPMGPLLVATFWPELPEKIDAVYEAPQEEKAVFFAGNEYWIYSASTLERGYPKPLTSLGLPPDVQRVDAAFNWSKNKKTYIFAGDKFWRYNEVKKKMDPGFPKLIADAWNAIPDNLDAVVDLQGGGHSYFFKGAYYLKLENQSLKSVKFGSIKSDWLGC

An IC50 [1] of 0.2 nM, an IC50 [2] of 0.6 nM and an IC50 (Collagenase 3) of 0.5 nM were found for `COc1ccc(S(=O)(=O)N(Cc2cn([C@@H]3O[C@H](CO)[C@@H](O)[C@H](O)[C@H]3F)nn2)[C@@H](C(=O)NO)C(C)C)cc1` in this work. The IC50 (Neutrophil collagenase) was 0.5 nM.

An IC50 [1] greater than 100000 nM, an IC50 [2] greater than 100000 nM and an IC50 (Collagenase 3) greater than 100000 nM were found for `COc1ccc(S(=O)(=O)N(Cc2cn(CCOCCOCCOCCn3cc(CN([C@@H](C(=O)NO)C(C)C)S(=O)(=O)c4ccc(OC)cc4)nn3)nn2)[C@@H](C(=O)NO)C(C)C)cc1` in this work. It also gave an IC50 (Neutrophil collagenase) greater than 100000 nM.
